Assay outcomes as filed in PubChem.
Sampled rows, rich in hits. Any-hit rate of the full collection: about 1.3%.
PERK inh: inhibitors of human PERK kinase; 220,000 compounds, 0.17% hits; AID 1416; CHO PERK-DD fusion, SEAP luminescence translation reporter; Q9NZJ5; inhibition, % at 5.6 µM;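 active = inhibition above the mean inhibition of all tested compounds plus 3 SD, set separately per screening campaign, cut at about 2.9% in these data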;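 also: PERK kinase domain activated by AP20187 dimerizer at 100 nM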
PKD1 kinase inh: PKD1 (human) kinase inhibition; inhibition, % (no concentration beside the values); 200,000 compounds, 0.056% hits; AID 797; PKD1 kinase fluorescence polarization assay; Q15139; in the data active = inhibition above about 50%
MDM2 E3 inh: Mdm2 E3 ligase (human) inhibition. signal enhancement, % at 5 µM. AID 1230. 210,000 compounds, 0.11% hits. cell-based MDM2 ubiquitination luciferase reporter, 2 h; 0 = plate control, 100 = twice control, blank-subtracted;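 active = signal enhancement of 30% or more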;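 also: luminescence tracks abundance of the self-degrading MDM2-luciferase fusion protein; higher signal means inhibition of MDM2 E3 ligase activity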
Target sequence (Q00987 whole entry, looked up, the tested form may be a part): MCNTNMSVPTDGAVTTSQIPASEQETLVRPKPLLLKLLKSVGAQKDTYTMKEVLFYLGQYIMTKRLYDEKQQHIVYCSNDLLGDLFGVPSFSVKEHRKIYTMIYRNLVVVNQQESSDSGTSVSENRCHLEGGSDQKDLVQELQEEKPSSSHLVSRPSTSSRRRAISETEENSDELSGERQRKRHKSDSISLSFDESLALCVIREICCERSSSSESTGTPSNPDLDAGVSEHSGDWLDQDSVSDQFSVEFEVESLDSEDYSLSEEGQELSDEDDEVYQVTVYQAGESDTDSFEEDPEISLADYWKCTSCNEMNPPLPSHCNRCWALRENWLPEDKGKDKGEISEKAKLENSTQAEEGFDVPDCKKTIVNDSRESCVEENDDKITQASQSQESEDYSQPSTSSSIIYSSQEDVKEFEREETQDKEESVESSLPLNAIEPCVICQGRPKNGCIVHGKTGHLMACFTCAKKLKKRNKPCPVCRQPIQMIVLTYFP
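Assay system: stable mammalian line carrying autodegrading MDM2–luciferase fusion reporter; amount: 2000 cells seeded into each well; buffer or medium: DMEM; benchmarks: plate control and blank wells; signal: luciferase luminescence; timing: 2 h compound exposure at 37 °C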
TAG inh: inhibitors of triacylglycerol accumulation. H9c2 cells, Nile Red lipid (TAG) fluorescence; cells loaded with 200 µM oleic acid. inhibition, % at 12.5 µM. 230,000 compounds, 0.66% hits;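 active = pattern-corrected inhibition of lipid staining of at least 50% with the nuclear-stain viability signal not falling by more than 50%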
Hck Nef HTS: inhibitors of human Hck kinase activated by Nef. P08631. Recombinant Hck-YEEI plus Nef, Z-Lyte FRET kinase assay. inhibition, % at 20 µM. 220,000 compounds, 0.68% hits. AID 463187;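 active = Hck-Nef kinase inhibition above about 50%, limit read from the data; inactive = inhibition below that limit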
Rad51 HR inh: Rad51 (human) homologous recombination inhibition; inhibition, % at 10 µM; hRad51 DNA strand exchange, fluorescence dequenching; 200,000 compounds, 0.085% hits; Q06609;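 active = inhibition above 40% at the single screening dose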
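material = hRad51 filaments on single-stranded DNA | reagent = Donor/quencher-labelled 47-bp dsDNA substrate | compound = 10 µM final, single point | schedule = strand-exchange reaction 15 min at room temperature | measured by = fluorescein emission 520 nm, excitation 485 nm | read-out basis = % inhibition versus plate control and blank means | benchmarks = plate controls and plate blanks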
Hck Nef conf: Hck-Nef kinase inhibition, confirmation; shares compounds with Hck Nef HTS; Recombinant Hck-YEEI:Nef, Z-Lyte FRET kinase assay; calls only at 10 µM; 1,300 compounds, 28% hits;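 active = average inhibition of at least 50%, with Z-scores no higher than 3 in both the phospho-tyrosine peptide and fluorescence counterscreens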
A number is an active result; . = inactive; / = no result given; + = active, no number.

SMILES	PERK inh	PKD1 kinase inh	MDM2 E3 inh	TAG inh	Hck Nef HTS	Rad51 HR inh	others
C=CCN1C(=O)/C(=C2/Sc3ccccc3N2C)SC1=Nc1c(C)n[nH]c1C	.	.	.	/	.	.
Cc1ccc(NC(=O)CCC(=O)N2CCC(C)CC2)c([N+](=O)[O-])c1	/	/	/	.	/	/
O=C1N/C(=N\N=C\c2cccnc2)SC1Cc1ccc(SC(F)F)cc1 (stereo unspecified)	.	.	.	.	.	.
Cc1nccc(-c2sc(-c3cccs3)nc2C)n1	.	/	.	.	86.1	/	Hck Nef conf=.
COc1cccc(N=c2oc3cc(O)ccc3cc2C(=O)NCC2CCCO2)c1 (stereo unspecified)	.	.	.	.	82.4	.
CCN(CC)c1ccc(C(=O)O)cc1	.	.	.	/	.	.
CN(C)CCCN(C(=O)c1cc(-c2cccs2)nc2ccccc12)c1nc2ccc(F)cc2s1	/	/	/	59.7	/	/
Cc1ccc(S(=O)(=O)NC(C(=O)Oc2cc3oc(=O)cc(C)c3cc2Cl)C(C)C)cc1 (stereo unspecified)	.	.	/	/	100.3	.
CN1CCc2nc3ccc(Cl)cc3c(-c3ccccc3Cl)c2C1	.	.	.	/	.	.
Cc1ccc2nc(N(CCCN(C)C)C(=O)c3ccc(S(=O)(=O)N4CCc5ccccc5C4)cc3)sc2c1	/	/	/	69.2	/	/
O=C(CSc1nnc(CNc2ccccc2)o1)N1CCCc2ccccc21	.	.	.	/	.	/
O=C(N/N=C/c1ccc([N+](=O)[O-])o1)c1cc(-c2ccc(-c3ccccc3)cc2)nc2ccccc12	.	.	/	.	197.5	/	Hck Nef conf=.
N#Cc1ccc(N2C(=O)[C@@H]3C(C(=O)c4cnccn4)=NN[C@@H]3C2=O)cc1	.	/	.	.	.	.
COc1cccc(NC(=O)Cn2c(=O)n(-c3cc(OC)c(OC)c(OC)c3)c(=O)c3ccccc32)c1	.	.	.	.	124	.	Hck Nef conf=.
Cc1ccc(S(=O)(=O)N(C)c2ccc(C(=O)NCC(c3ccccc3)N3CCCC3)cc2)cc1 (stereo unspecified)	/	/	/	.	/	/
CNc1ccc(Br)cc(C(=O)/C=C/c2cccc(OC)c2OC)c1=O	.	.	/	/	.	.
O=C(Nc1ccc(-n2nncc2-c2ccco2)cc1)c1cc2ccccc2oc1=O	.	.	.	/	51	.	Hck Nef conf=+
Cc1noc(/C=C/c2ccco2)c1S(=O)(=O)N1CCC(C(=O)N2CCc3ccccc3C2)CC1	.	.	.	.	51	/	Hck Nef conf=.
Fc1cccc(Cl)c1CSc1nnc(CN2CCOCC2)n1-c1ccccc1	.	.	.	.	95.9	.	Hck Nef conf=.
CCOc1ccc(N2CC(O)=C(c3nc4ccccc4c(=O)[nH]3)C2=N)cc1	.	.	.	.	55	.	Hck Nef conf=.
Cc1ccc(-n2c(O)c(C=Nc3ccccc3-c3n[nH]c(=S)[nH]c3=O)c3ccccc3c2=O)c(C)c1	.	.	.	.	73.1	.	Hck Nef conf=+
CCN(CC)c1ccc2c(O)cc(=O)oc2c1	.	.	.	.	.	.
O=C(Oc1ccc2ccc(=O)oc2c1)C1CCCCC1	.	.	.	/	66.9	.	Hck Nef conf=.
COc1ccc(N2CCN(CCNC(=O)c3ccc4c(c3)[nH]c(=S)n3c5ccccc5nc43)CC2)cc1	.	.	.	.	51	.	Hck Nef conf=.
O=C(O)c1ccc(-c2nnn(Cc3cccc(C(F)(F)F)c3)n2)cc1	.	/	.	.	.	.
SMILES	PERK inh	PKD1 kinase inh	MDM2 E3 inh	TAG inh	Hck Nef HTS	Rad51 HR inh	others
Cc1cc(C)cc(NC(=O)c2ccc(CSc3nnc(C)s3)cc2)c1	.	.	.	/	101	.	Hck Nef conf=.
CC(=O)c1cccc(NC(=O)CC2S/C(=N/N=C/c3ccccc3)NC2=O)c1 (stereo unspecified)	.	.	.	.	52.7	.	Hck Nef conf=.
Cc1cccn2c(=O)c3cc(C(=O)NCCCn4ccnc4)n(C)c3nc12	.	.	.	.	.	/
COc1ccccc1NC(=O)c1cc2ccc(O)cc2o/c1=N\O	.	.	.	/	.	.
O=C(Nc1nc2ccc(S(=O)(=O)N3CCCC3)cc2s1)c1ccccn1	.	.	.	.	56.9	.	Hck Nef conf=.
O=C(/C=C/N1CCOCC1)c1ccc(-c2ccccc2)cc1	.	.	.	/	66.2	.	Hck Nef conf=.
COCCn1c(SCC#N)nnc1-c1ccccc1	.	.	.	/	.	.
C[C@H]1CN([C@@H](C)CO)C(=O)CCCn2nncc2CO[C@@H]1CN(C)C(=O)c1ccc2ccn(C)c2c1	/	/	/	.	/	/
Cc1cc(C=C2C(=O)c3ccccc3C2=O)c(C)n1-c1cccc(C(=O)O)c1	.	.	.	.	73.7	.	Hck Nef conf=+
Cc1cc(=O)oc2cc(OC(C)C(=O)N3CCOCC3)c(Cl)cc12 (stereo unspecified)	/	/	/	.	/	/
CC(NCc1cccc(S(=O)(=O)N(C)C)c1)c1ccc(F)cc1 (stereo unspecified)	.	/	.	.	.	.
O=C(/C=C/c1ccc(Br)o1)Nc1nnc(C2CC2)s1	.	/	.	/	57.2	.	Hck Nef conf=+
COc1ccc(/C=C/C(=O)NCc2ccc(F)cc2)cc1S(=O)(=O)N1CCOCC1	.	/	/	.	.	.
O=C(O)c1nn(CC(=O)N2CCN(S(=O)(=O)c3ccc(Cl)cc3)CC2)c(=O)c2ccccc12	.	/	.	.	.	.
CCC(C(=O)OCC(=O)NC(=O)c1ccccc1OC)c1ccccc1 (stereo unspecified)	/	/	/	.	/	/
